From PubChem BioAssay
TAAR1 agonist: agonists of human TAAR1. Q96RJ0. CHO RD-HGA16 TAAR1, Fluo-8 calcium fluorescence; vehicle wells 0%, saturating PEA agonist 100%. activation, % at 3 µM. actives 0.99% (n = 360,000). AID 624467;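 active = activation above the mean activation of all test compounds in the run plus 3 SD, cut at about 38% in these data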
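test system = CHO RD-HGA16 cells carrying human TAAR1 plus Gα16 | schedule = 17-24 h seeding, 75 min 37 °C dye, 30 min RT | compound dosing = 3 µM single concentration | control set = DMSO and PEA EC100 | replicates = n 1 | signal = Fluo-8 fluorescence, 5 s baseline then 140 s kinetic read | measure = percent activation vs PEA EC100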
OX1R antag-1: OX1R (human) antagonism | O43613 | OX1R-expressing cells, FRET antagonist read-out | inhibition, % at 6.6 µM | actives 1.8% (n = 330,000) | AID 485270; in the data active = inhibition mostly above about 38%, no sharp cut-off; inactive = mostly below about 40%;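 also: 0% = agonist challenge alone and 100% = reference antagonist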
Target sequence (O43613 whole entry, looked up): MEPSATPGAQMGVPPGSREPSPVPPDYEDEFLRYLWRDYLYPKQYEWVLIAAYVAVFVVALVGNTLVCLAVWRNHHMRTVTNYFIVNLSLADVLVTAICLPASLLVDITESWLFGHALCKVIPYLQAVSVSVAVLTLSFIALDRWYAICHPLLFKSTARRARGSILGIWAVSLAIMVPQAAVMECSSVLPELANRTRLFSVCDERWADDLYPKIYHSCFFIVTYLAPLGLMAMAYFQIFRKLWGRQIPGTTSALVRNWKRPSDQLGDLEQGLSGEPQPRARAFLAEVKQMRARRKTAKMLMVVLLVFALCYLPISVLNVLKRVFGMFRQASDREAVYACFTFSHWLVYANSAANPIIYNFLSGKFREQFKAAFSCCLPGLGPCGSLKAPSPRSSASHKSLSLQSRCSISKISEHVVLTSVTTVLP
CHO parental Ca: counter-screen for OX1R antagonists: effect in parental CHO cells; parental CHO-K1, ATP-induced calcium, Fluo-8 fluorescence; inhibition, % at 5.6 µM; actives 0.63% (n = 330,000);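 active = inhibition above that plate's mean sample inhibition plus 3 SD, cut at about 26% in these data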;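 also: 0% = ATP-challenged DMSO wells and 100% = DMSO wells without ATP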
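Measured by: calcium-sensitive Fluo-8 fluorescence / Test system: CHO parental line / Controls: ATP-challenged DMSO wells low, unchallenged DMSO wells high / Measure: % inhibition / Compound: single nominal dose of 5.6 µM per compound / Replicates: single well per compound, no replicates / Reagent: ATP as calcium-mobilizing challenge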
GalR3 antagonist: human GalR3 antagonism. O60755. HEK293 GalR3-CNG cAMP membrane potential fluorescence; galR3 body fused to GalR1 C-terminus. inhibition, % at 3 µM. actives 0.44% (n = 360,000). AID 651719;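 active = inhibition above the screen-wide average plus 3 SD, cut at about 13% in these data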;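 also: forskolin and galanin both at EC90 stimulate the cells; cAMP rise reported by CNG channel membrane potential dye signal; 0% = forskolin plus galanin with DMSO and 100% = forskolin alone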
Target sequence (O60755 1-299 limits assumed): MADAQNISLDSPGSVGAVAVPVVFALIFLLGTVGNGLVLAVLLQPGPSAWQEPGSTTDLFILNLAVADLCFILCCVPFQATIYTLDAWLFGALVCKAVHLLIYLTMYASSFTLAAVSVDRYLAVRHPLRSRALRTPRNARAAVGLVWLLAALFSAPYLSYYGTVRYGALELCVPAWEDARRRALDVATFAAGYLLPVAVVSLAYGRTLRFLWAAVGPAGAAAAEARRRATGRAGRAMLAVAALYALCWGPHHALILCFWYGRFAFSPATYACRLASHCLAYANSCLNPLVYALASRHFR
OX1R antag-2: human HCRTR1 antagonism; O43613; CHO/OX1R cells, Fluo-8 calcium fluorescence, orexin A; inhibition, % at 5 µM; actives 0.43% (n = 330,000);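 active = inhibition above its plate's threshold, mean inhibition of all tested compounds on the plate plus 3 SD, cut at about 37% in these data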;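 also: 0% = orexin A challenge wells and 100% = SB-334867-A antagonist wells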
TAAR1 antagonist: antagonists of human TAAR1; inhibition, % at 3 µM; actives 1.5% (n = 360,000); CHO RD-HGA16 TAAR1, Fluo-8 calcium fluorescence, antagonist;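 active = inhibition above a per-plate cutoff, the mean inhibition of test compounds on that plate plus 3 SD, cut at about 49% in these data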;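 also: 0% = DMSO plus EC80 beta-PEA response and 100% = DMSO alone without agonist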
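System: RD-HGA16 CHO cells with stable hTAAR1 and Gα16 | Probe or stimulus: EC80 β-phenethylamine stimulus | Dosing: 3 µM, single point | Times: Dye loading 75 min at 37 °C, then 30 min room temperature | Measured by: Fluo-8 calcium-sensitive fluorescence | Read-out basis: % inhibition of agonist calcium response | Replicates: n of 1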
TAAR1 ag confirm: confirmation of human TAAR1 agonists; shares compounds with TAAR1 agonist; CHO RD-HGA16 TAAR1, Fluo-8 calcium fluorescence; scaled: DMSO 0%, maximal phenethylamine 100%; activation, % at 3 µM; actives 82% (n = 2,400);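 active = activation above a cutoff set at the run's mean compound activation plus 3 SD, cut at about 39% in these data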
Ga16 ag counter: counter-screen for TAAR1 agonists: nonselective agonists in parental cells; AID 651787; actives 50% (n = 2,400); CHO-Ga16 parental, Fluo-8 calcium fluorescence; normalized to maximal ATP response, DMSO zero; shares compounds with TAAR1 agonist; activation, % at 3 µM;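 active = activation above the run cutoff, the mean activation over all tested wells plus 3 SD, cut at about 12% in these data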;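 also: 0% = DMSO wells and 100% = maximal ATP response on the peak over basal ratio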
TAAR1 desens: human TAAR1 agonist that also desensitizes the receptor; shares compounds with TAAR1 agonist; CHO RD-HGA16 hTAAR1, Fluo-8 calcium, beta-PEA response inhibition; inhibition, % at 3 µM; actives 46% (n = 2,400);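 active = inhibition above the run cutoff, the mean inhibition of all test compounds plus 3 SD, cut at about 49% in these data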;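 also: beta-PEA stimulus applied at its EC80; loss of beta-PEA calcium signal after compound pretreatment read as receptor desensitization; 0% = DMSO with beta-PEA at EC80 and 100% = DMSO alone without agonist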
Ga16 antag count: nonselective Ga16 antagonism, counter-screen; shares compounds with TAAR1 agonist; CHO-Ga16 ATP-induced calcium, Fluo-8 fluorescence; inhibition, % at 3 µM; actives 39% (n = 2,400); AID 651952;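 active = inhibition above the plate's mean compound inhibition plus 3 SD, computed per plate, cut at about 22% in these data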;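 also: 0% = EC80 ATP with DMSO and 100% = DMSO wells without ATP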
* = called active by the depositor; · = no result shown. Shown are actives, neighbours in structure and some others; about 4.3% of the full set was active somewhere.

SMILES	TAAR1 agonist	OX1R antag-1	CHO parental Ca	GalR3 antagonist	OX1R antag-2	TAAR1 antagonist	TAAR1 ag confirm	Ga16 ag counter	TAAR1 desens	Ga16 antag count
CCCCCN(C(=O)CCC(=O)OC(C)C(=O)Nc1ccccc1C)c1c(N)n(CCCC)c(=O)[nH]c1=O (configuration not stated)	0	·	·	-5	·	-13	·	·	·	·
Cc1noc(C)c1CSCC(=O)Nc1ccccc1N1CCCCC1	·	22	-36	·	-42	·	·	·	·	·
O=c1[nH]ncc(N/N=C\c2cccs2)c1Cl	·	37	2	-3	9	·	·	3	·	7
Cn1cc(CN2CCC(C(=O)NC(c3ccc(F)cc3)c3ccc4ccccc4n3)CC2)c2ccccc21 (configuration not stated)	53*	·	·	-7	·	52*	-4	32*	104*	52*
Cn1cccc1/C=N/n1c(-c2ccc(Cl)cc2Cl)n[nH]c1=S	62*	30	-10	2	20	29	53*	26*	26	24*
O=C(C[C@@H]1CC[C@H](NC(=O)Cc2ccccn2)[C@@H](CO)O1)NCCc1ccccc1	47*	·	·	-7	·	-11	63*	2	12	8
CCOc1ccc(S(=O)(=O)N2CCCCC2)cc1NC(=O)CN1C(=O)NC(CC)(c2ccccc2)C1=O (configuration not stated)	2	24	-13	2	-17	17	·	·	·	·
Cc1ccc(C)c(N/C(N)=N/c2nc(C)cc(C)n2)c1	116*	9	26	-9	70*	98*	105*	67*	99*	76*
Cc1cnc(C(=O)OCC(=O)N2C(C)CCCC2C)cn1 (configuration not stated)	3	0	-4	-6	-14	6	·	·	·	·
CCN1C(=O)[C@H]2[C@@H](c3ccc(-c4cccc(Cl)c4)c(OC)c3)N3CCC[C@@]3(C(=O)OC)[C@H]2C1=O	3	11	-16	1	-8	13	·	·	·	·
Cc1c(C)n(C)c2ccc(C(=O)NCCN3CCOCC3)cc12	0	14	0	-9	-8	-16	·	·	·	·
CCn1c(SCC(=O)Nc2ccc(C)cc2)nnc1-c1cnccn1	2	-2	-5	2	-5	-12	·	·	·	·
NC(c1csc(NC(=O)Nc2cccc(Cl)c2)n1)c1ccccc1Cl (configuration not stated)	52*	·	·	-7	·	34	66*	27*	64*	47*
O=C1[C@H]2[C@@H](c3ccc(C(F)(F)F)cc3)N[C@]3(CCCN(Cc4ccc(F)cc4)C3=O)[C@H]2C(=O)N1Cc1ccccc1	-1	·	·	-7	·	-2	·	·	·	·
CCN(C[C@H]1N[C@@](C)(C(=O)OC)[C@H]2C(=O)N(Cc3ccccc3)C(=O)[C@@H]12)C(=O)COC	0	0	-3	-6	5	-13	·	·	·	·
CC(C)NS(=O)(=O)c1ccc(NC(=O)C(C)Oc2ccc(C(=O)c3ccccc3)cc2)cc1 (configuration not stated)	123*	5	68*	2	93*	105*	122*	84*	105*	86*
COc1ccc(N2CC(C(=O)N[C@@H](C)C(=O)NCCc3ccccc3)CC2=O)cc1 (some centres not stated)	62*	4	-4	-6	-2	-33	48*	-1	5	0
Cc1cc2oc(=O)cc(CN3CCCCC3C)c2cc1C(C)C (configuration not stated)	-6	2	-23	-9	-28	-12	·	·	·	·
O=C(NCCc1ccccc1)C(=O)NCC1CCCN1S(=O)(=O)c1cccs1 (configuration not stated)	89*	31	-4	-2	-16	69*	98*	9	95*	27*
O=C(N[C@@H](Cc1cccnc1)C(=O)N1CCC[C@H]1C(=O)NCCc1ccccc1Cl)C1CCCC1	80*	·	·	0	·	73*	80*	-1	86*	2
CCN(CC)S(=O)(=O)c1cc(NC(=O)Cc2n[nH]c(=O)c3ccccc23)ccc1C	-1	6	6	-2	-9	-13	·	·	·	·
O=C(NNC(=O)c1cc(-c2ccccc2)nn1-c1ccccc1)c1ccccc1	4	27	-5	-2	-16	-22	·	·	·	·
COc1ccccc1NS(=O)(=O)c1ccc(C(=O)N2CCCC(C(F)(F)F)C2)cc1 (configuration not stated)	15	16	-9	-3	9	8	·	·	·	·
NC(=O)COC(=O)c1c2c(nc3ccccc13)CCC2	0	13	-4	-4	-9	8	·	·	·	·
N#C/C(=C/C=C/c1ccccc1)C(=O)Nc1ccccc1	74*	6	-4	-6	-5	34	23	25*	11	26*
SMILES	TAAR1 agonist	OX1R antag-1	CHO parental Ca	GalR3 antagonist	OX1R antag-2	TAAR1 antagonist	TAAR1 ag confirm	Ga16 ag counter	TAAR1 desens	Ga16 antag count
Cc1ccc(S(=O)(=O)N2CCCCC2)cc1NC(=O)C1CC(=O)N(c2ccc3c(c2)OCCO3)C1 (configuration not stated)	-1	4	-17	-5	-26	6	·	·	·	·
c1ccc(CCN2CN(CCCN3CCOCC3)c3nc4ccccc4n3C2)cc1	·	7	-4	-4	-13	·	·	0	·	11
CCOC(=O)C1CCCN(C(c2ccccn2)c2c(C)[nH]c3ccccc23)C1 (configuration not stated)	67*	13	-11	-6	-39	71*	74*	2	84*	1
O=C(O)C1C2CCC(C2)C1C(=O)NCCc1cccc(Cl)c1 (configuration not stated)	76*	5	-13	-6	-5	86*	88*	-1	73*	0
O=C(CCN1C(=O)/C(=C\c2ccccc2)SC1=S)N1CCOCC1	6	17	-16	-6	-17	2	·	·	·	·
CC(C)(C)c1ccc(C2(C)NC(=O)N(CC(=O)c3ccc[nH]3)C2=O)cc1 (configuration not stated)	56*	3	-11	-3	-10	-13	35	13*	22	18
O=C(NCc1cccnc1)c1ccc(NC(=O)c2ccc(Br)cc2)cc1	57*	19	0	-9	-11	4	58*	8	28	18
CCOc1ccc(CCNC(=O)CCNC(=O)c2ccccc2Cl)cc1OCC	-1	39	-20	-1	-34	0	·	·	·	·
O=C(NCN1CCc2ccccc2C1)c1cnccn1	95*	2	-4	-2	0	57*	88*	0	65*	8
